# Hits are enriched below; roughly 3.3% of the tested compounds scored in any of these assays.
# Jurkat tox 60K: cytotoxicity toward Jurkat cells | inhibition, % at 4 µM | actives 1.2% (n = 56,000) | Jurkat E6.1 viability, ATP luminescence, 48 h;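 active means inhibition above the mean inhibition of all tested compounds plus 3 SD, cut at about 28% in these data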
# 5-HT1A blocker: antagonists of human 5-HT1a serotonin receptor | P08908 | CHO 5-HT1a Ga15 NFAT-bla reporter, antagonist mode | inhibition, % at 10 µM | actives 0.68% (n = 62,000);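 active means inhibition above the mean of all tested compounds plus 3 SD, cut at about 43% in these data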;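 further: receptor stimulated by 5-CT agonist at 100 nM near EC80; beta-lactamase reporter measured by ratiometric fluorescence of a cleavable substrate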
# Target sequence (P08908 whole entry, looked up): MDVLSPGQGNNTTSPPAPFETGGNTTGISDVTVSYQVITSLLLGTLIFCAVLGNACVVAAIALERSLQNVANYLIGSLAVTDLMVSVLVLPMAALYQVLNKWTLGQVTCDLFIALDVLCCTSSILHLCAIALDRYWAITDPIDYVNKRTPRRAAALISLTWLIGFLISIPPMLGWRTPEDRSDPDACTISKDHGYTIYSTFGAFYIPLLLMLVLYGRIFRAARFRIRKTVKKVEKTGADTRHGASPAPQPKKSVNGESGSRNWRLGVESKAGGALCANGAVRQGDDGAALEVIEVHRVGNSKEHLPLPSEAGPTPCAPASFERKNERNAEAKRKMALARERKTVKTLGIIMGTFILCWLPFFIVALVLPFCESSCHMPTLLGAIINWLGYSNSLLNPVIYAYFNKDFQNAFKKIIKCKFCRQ
# HEK293 NFkB inh: inhibitors of the PMA/ionomycin-induced NF-kB reporter in HEK293 cells. HEK-293 NF-kB luciferase reporter, luminescence. inhibition, % at 3 µM. actives 0.21% (n = 62,000). AID 465;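 active means inhibition above the mean of all tested compounds plus 3 SD, cut at about 40% in these data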
#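 Reagent: PMA plus ionomycin mix as NF-kB-activating stimulus. Assay system: NF-kB luciferase reporter HEK-293 cells. Technique: luminescence from luciferase substrate reagent. Incubation: 1 h compound pre-incubation, 16 h PMA/ionomycin at 37 °C. Benchmarks: DMSO only as uninhibited control, 10 µM reference inhibitor as full inhibition. Repeats: tested once.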
# HTR1E agonist: agonists of human 5-HT1E serotonin receptor; P28566; CHO 5-HT1E Ga15 NFAT-bla reporter, FRET; 0% DMSO wells, 100% control agonist wells; activation, % at 6 µM; actives 0.69% (n = 65,000);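 active means activation above a set limit, the screen-wide mean activation plus 3 SD, cut at about 8.5% in these data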
# 5HT1E antag: 5-HT1E (human) receptor antagonism | P28566 | CHO 5-HT1E Ga15 NFAT-bla reporter, FRET, antagonist | inhibition, % at 6 µM | actives 0.99% (n = 65,000);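 active means inhibition above a set limit, the mean inhibition across every tested compound plus 3 SD, cut at about 29% in these data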;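 further: signal is the 460 over 535 nm emission ratio of beta-lactamase substrate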
# 5HT1a ag: 5-HT1a (human) receptor agonism; CHO 5-HT1a Ga15 NFAT-bla reporter, FRET ratio; 0% basal, 100% maximal reference agonist; actives 0.56% (n = 65,000); AID 567; activation, % at 10 µM; P08908;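 active means activation above the screen-wide mean activation plus 3 SD, cut at about 19% in these data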
# A number is an active result; n = inactive; x = no result shown.
SMILES,Jurkat tox 60K,5-HT1A blocker,HEK293 NFkB inh,HTR1E agonist,5HT1E antag,5HT1a ag
N#Cc1sc2nc3c(c(-c4ccco4)c2c1N)CCCC3,n,n,n,n,31,n
CC1=C(SCCC#N)S/C(=C2\SC(C)=C(SCCC#N)S2)S1,n,n,n,n,n,n
CCOC(=O)c1csc(NC(=O)CSc2nnnn2CC)n1,n,n,n,n,n,n
COc1ccccc1N1CCN(C(=O)CSc2nc3ncnc(N)c3[nH]2)CC1,n,n,n,n,n,n
O=C(O)C1C2C=CC(C2)C1C(=O)NCCc1cccc(Cl)c1 (configuration not stated),n,n,n,11.5,n,n
COc1ccc(-c2cnc(N)nc2-c2ccc(OC)cc2O)cc1,n,n,n,n,n,n
O=c1[nH]c(NCc2ccccc2)nc2c1CCCC2,n,n,n,n,n,n
COc1cc2c(cc1OC)CN(C(=O)c1cc3ccccc3oc1=O)CC2,60,n,n,n,n,n
Cc1csc2nc(CNC(=O)c3ccco3)cn12,n,n,n,11,n,n
Cn1c(N)c(C(=O)COC(=O)Cn2cc(C(F)(F)F)ccc2=O)c(=O)n(C)c1=O,n,n,n,n,n,n
CCOC(=O)c1[nH]c(C)c(C(=O)Nc2ccccc2C)c1C,78.6,n,n,n,n,n
CCC(C)(C(=O)NC1CCCC1)N(Cc1ccco1)C(=O)c1ccc2c(c1)OCO2 (configuration not stated),n,49.0,n,n,n,n
Cc1cccc(-c2cc3nc4c(c(N5CCOCC5)n3n2)CCCC4)c1,n,n,n,n,39.6,n
Cc1ccc(NC(=O)CS(=O)CC(=O)Nc2ccc3c(c2)OCO3)cc1Cl (configuration not stated),n,n,n,n,n,n
O=C(O)c1cc2c(s1)-c1ccccc1OC2,x,n,n,n,n,n
COc1cc(-c2nn3c(-c4cccnc4)nnc3s2)cc(OC)c1OC,x,x,x,n,n,n
CCOC(=O)c1[nH]c(C)c(C(=O)Nc2ccc(C)c(F)c2)c1C,49.3,n,n,n,n,n
CCn1c2ccccc2c2nnc(SCC(=O)c3ccccc3)nc21,n,n,n,n,31,n
CC(NC(=O)Nc1nnc(C(F)(F)F)s1)(C(F)(F)F)C(F)(F)F,x,x,x,n,54,n
CC(=O)Nc1ccc(S(=O)(=O)N2CCCc3ccccc32)cc1,82,n,n,n,n,n
CN(C)c1nc(N)nc(CSc2n[nH]c(-c3ccccc3)n2)n1,n,n,n,n,30,n
COC(=O)c1cc2ccsc2n1CC(=O)Nc1cc(Cl)ccc1OC,86.0,52.5,n,n,n,n
COc1ccc(Cl)cc1NC(=O)CCN1CCN(c2ccccc2C)CC1,x,n,n,n,n,n
Cc1c(C(=O)OCC(C)C)[nH]c2c1C(=O)CC(c1ccco1)C2 (configuration not stated),99,53,n,n,69,n
CCCSCCCNC(=O)c1cc2c(s1)CS(=O)(=O)C2,x,n,n,n,n,n
SMILES,Jurkat tox 60K,5-HT1A blocker,HEK293 NFkB inh,HTR1E agonist,5HT1E antag,5HT1a ag
CCCCOc1ccc(C(=O)NC)cc1,n,n,n,n,n,n
COC(=O)Cn1c(=O)c2c(nc3n2CC(C)CN3c2ccc(C)c(C)c2)n(C)c1=O (configuration not stated),n,n,n,n,n,n
COc1ccc(C2C=C(c3ccc(Cl)cc3)Nc3nc(NC(C)=O)nn32)cc1 (configuration not stated),x,x,x,n,n,n
COc1ccccc1-c1nnc(NC(=O)c2ccc(S(=O)(=O)N(C)Cc3ccccc3)cc2)o1,n,n,n,n,n,n
N#Cc1c(NC(=O)CCC(=O)O)sc2c1CCCC2,x,x,x,n,n,n
Cc1ccc(S(=O)(=O)C(C#N)c2nc3ccccc3nc2N2CCCCC2)cc1 (configuration not stated),x,n,n,n,n,n
CC1(C)CC(=O)C(C(=O)CCCCC(=O)C2C(=O)CC(C)(C)CC2=O)C(=O)C1,n,n,n,n,n,n
Cc1ccc(NC(=O)CCSc2nnnn2-c2ccc3c(c2)OCO3)cc1C,n,n,n,n,n,n
CC1c2[nH]c3ccccc3c2CCN1C(=O)Nc1ccccc1 (configuration not stated),n,n,n,n,n,n
COCCCNC(CC(=O)Nc1ccc(N(C)C)cc1)C(=O)O (configuration not stated),n,n,n,n,n,n
